Measured values reported in ChEMBL document CHEMBL1629490, “Synthesis and anti-inflammatory evaluation of novel mono-carbonyl analogues of curcumin in LPS-stimulated RAW 264.7 macrophages” (Eur J Med Chem, 2010).
Calls of active or inactive are those of the source. No cut-off for these calls is given here.

Columns and labels:
[1] = tested on: RAW264.7; assay: Antiinflammatory activity in mouse RAW264.7 cells assessed as inhibition of LPS-induced IL-6 production at 10 uM after 2 hrs by ELISA; format: functional; details: for inhibition at 10 µM: RAW264.7, 2 h
Summary of the method: (§1)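 RAW 264.7 cells were grown in DMEM with 10% heat-inactivated FBS and penicillin/streptomycin at 37 °C with 5% CO2, plated at 4.0 × 10^5/plate overnight, and pretreated for 2 h with compound at 10 µM (DMSO stock; vehicle control). LPS (0.5 µg/ml) was added for 22 h. TNF-α and IL-6 in the medium were measured by ELISA, normalized to cell protein, and expressed as % of LPS control. Values are mean ± SE of 3–5 independent experiments.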

[2] = tested on: RAW264.7; assay: Antiinflammatory activity in mouse RAW264.7 cells assessed as inhibition of LPS-induced TNF alpha production at 10 uM after 2 hrs by ELISA; format: functional; details: for inhibition at 10 µM: RAW264.7, 2 h; summary of the method: as §1
[3] = tested on: RAW264.7; assay: Antiinflammatory activity in mouse RAW264.7 cells assessed as inhibition of LPS-induced IL-6 production after 2 hrs by ELISA; format: functional, cell-based; details: RAW264.7, 2 h
[4] = tested on: RAW264.7; assay: Cytotoxicity against mouse RAW264.7 cells; format: cell-based
[5] = tested on: RAW264.7; assay: Antiinflammatory activity in mouse RAW264.7 cells assessed as inhibition of LPS-induced TNF alpha production at 1 to 20 uM after 2 hrs by ELISA; format: functional, cell-based
Summary of the method: (§2)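 Murine RAW 264.7 cells were plated at 4.0 × 10^6/plate overnight (37 °C, 5% CO2) and pretreated for 2 h with compound at 1, 2.5, 5.0, 10 and 20 µM. LPS at 0.5 µg/ml followed for 22 h. Media TNF-α and IL-6 were measured by ELISA, normalized to total cell-lysate protein, and given as % of LPS control. Values are mean ± SE of 3–5 independent experiments.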

[6] = tested on: RAW264.7; assay: Antiinflammatory activity in mouse RAW264.7 cells assessed as inhibition of LPS-induced TNF alpha production after 2 hrs by ELISA; format: functional, cell-based; details: RAW264.7, 2 h
[7] = tested on: RAW264.7; assay: Antiinflammatory activity in mouse RAW264.7 cells assessed as inhibition of LPS-induced IL-6 production at 1 to 20 uM after 2 hrs by ELISA; format: functional, cell-based; summary of the method: as §2

SMILES | inhibition at 10 µM [2] [%] | inhibition [2] | inhibition [1] | other results
O=C(/C=C/c1ccc(N2CCOCC2)cc1)/C=C/c1ccc(N2CCOCC2)cc1 | > 20 | – | – | inhibition at 10 µM [1]: 50%
O=C(/C=C/c1ccc(N2CCCCC2)cc1)/C=C/c1ccc(N2CCCCC2)cc1 | – | Active | – | inhibition at 10 µM [1]: 50%
COc1ccc(/C=C/C(=O)/C=C/c2ccc(OC)cc2F)c(F)c1 | 20 | – | – | inhibition at 10 µM [1]: 51.1%
COc1ccc(F)c(/C=C2\CC/C(=C\c3cc(OC)ccc3F)C2=O)c1 | – | Active | – | inhibition at 10 µM [1]: 30%
COc1ccc(F)c(/C=C2\CCC/C(=C\c3cc(OC)ccc3F)C2=O)c1 | 20 | – | Active | –
COc1cccc(/C=C/C(=O)/C=C/c2cccc(OC)c2O)c1O | – | Active | Active | –
CCN(CC)c1ccc(/C=C/C(=O)/C=C/c2ccc(N(CC)CC)cc2)cc1 | – | Active | – | inhibition at 10 µM [1]: 50%
O=C1/C(=C/c2ccc(N3CCCCC3)cc2)CC/C1=C\c1ccc(N2CCCCC2)cc1 | 20 | – | Active | –
O=C1/C(=C/c2ccc(C(F)(F)F)cc2C(F)(F)F)CCC/C1=C\c1ccc(C(F)(F)F)cc1C(F)(F)F | 20 | – | Active | –
CCN(CC)c1ccc(/C=C2\CC/C(=C\c3ccc(N(CC)CC)cc3)C2=O)cc1 | 67.5 | – | – | IC50 [3]: 1.07 µM; Activity [4]: Non-toxic; inhibition [5]: Dose-dependent effect; inhibition at 10 µM [1]: 92.7%; IC50 [6]: 16.4 µM; inhibition [7]: Dose-dependent effect
COc1cc(OC)c(OC)cc1/C=C1\CCC/C(=C\c2cc(OC)c(OC)cc2OC)C1=O | – | Active | Active | –
O=C1/C(=C/c2ccc(N3CCOCC3)cc2)CC/C1=C\c1ccc(N2CCOCC2)cc1 | – | Active | Active | –
O=C1/C(=C/c2c(F)cccc2C(F)(F)F)CC/C1=C\c1c(F)cccc1C(F)(F)F | > 20 | – | Active | –
O=C1/C(=C/c2cccc(C(F)(F)F)c2F)CC/C1=C\c1cccc(C(F)(F)F)c1F | – | Active | Active | –
COc1cccc(/C=C2\CC/C(=C\c3cccc(OC)c3O)C2=O)c1O | – | Active | Active | –
Cc1cc(N(CCCl)CCCl)ccc1/C=C1\CC/C(=C\c2ccc(N(CCCl)CCCl)cc2C)C1=O | – | Active | – | inhibition at 10 µM [1]: 30%
CCOc1ccc(Br)cc1/C=C1\CCC/C(=C\c2cc(Br)ccc2OCC)C1=O | – | Active | Active | –

SMILES | inhibition at 10 µM [2] [%] | inhibition [2] | inhibition [1] | other results
O=C1/C(=C/c2ccc(N3CCCCC3)cc2)CCC/C1=C\c1ccc(N2CCCCC2)cc1 | – | Active | Active | –
O=C1/C(=C/c2ccc(C(F)(F)F)cc2F)CC/C1=C\c1ccc(C(F)(F)F)cc1F | – | Active | Active | –
O=C1/C(=C/c2ccc(C(F)(F)F)cc2F)CCC/C1=C\c1ccc(C(F)(F)F)cc1F | – | Active | Active | –
CCOC(OCC)c1cccc(/C=C2\CC/C(=C\c3cccc(C(OCC)OCC)c3)C2=O)c1 | – | Active | Active | –
COc1cc(/C=C/C(=O)CC(=O)/C=C/c2ccc(O)c(OC)c2)ccc1O [CURCUMIN] | 35.6 | – | – | inhibition at 10 µM [1]: 75.7%
O=C1/C(=C/c2c(F)cccc2C(F)(F)F)CCC/C1=C\c1c(F)cccc1C(F)(F)F | – | Active | Active | –
COc1ccc(/C=C2\CC/C(=C\c3ccc(OC)cc3F)C2=O)c(F)c1 | 20 | – | Active | –
Cc1cc(N(CCCl)CCCl)ccc1/C=C/C(=O)/C=C/c1ccc(N(CCCl)CCCl)cc1C | 20 | – | – | inhibition at 10 µM [1]: 30%
Cc1cc(N(CCCl)CCCl)ccc1/C=C1\CCC/C(=C\c2ccc(N(CCCl)CCCl)cc2C)C1=O | – | Active | Active | –
COc1cc(OC)c(OC)cc1/C=C/C(=O)/C=C/c1cc(OC)c(OC)cc1OC | > 20 | – | Active | –
COc1cc(OC)c(OC)cc1/C=C1\CC/C(=C\c2cc(OC)c(OC)cc2OC)C1=O | – | Active | Active | –
O=C(/C=C/c1c(F)cccc1C(F)(F)F)/C=C/c1c(F)cccc1C(F)(F)F | – | Active | – | inhibition at 10 µM [1]: 30%
O=C1/C(=C/c2ccc(N3CCOCC3)cc2)CCC/C1=C\c1ccc(N2CCOCC2)cc1 | – | Active | Active | –
O=C1/C(=C/c2cccc(C(F)(F)F)c2F)CCC/C1=C\c1cccc(C(F)(F)F)c1F | > 20 | – | Active | –
CCN(CC)c1ccc(/C=C2\CCC/C(=C\c3ccc(N(CC)CC)cc3)C2=O)cc1 | – | Active | Active | –
CCOc1ccc(Br)cc1/C=C/C(=O)/C=C/c1cc(Br)ccc1OCC | – | Active | Active | IC50 [3]: 3.64 µM; Activity [4]: Non-toxic; inhibition [5]: Dose-dependent effect; IC50 [6]: 6.28 µM; inhibition [7]: Dose-dependent effect
CCOc1ccc(Br)cc1/C=C1\CC/C(=C\c2cc(Br)ccc2OCC)C1=O | – | Active | Active | –
